Measurements taken from ChEMBL document CHEMBL1122065, “Potential organ- or tumor-imaging agents. 22. Acyl-labeled cholesterol esters” (J Med Chem, 1982).

Key:
Settings in all cases: in vivo
Rattus norvegicus [1] = test: Distribution (percent dose/g of tissue) of radioactivity 24 hr after intravenous administration of [125I]-labeled compound in rat heart; assay type: ADME, organism-based
Procedure, shortened: (§1)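 Radioiodinated ester given IV to adult female Sprague–Dawley rats (200–300 g), 5–50 μCi per animal, 3–5 rats per compound. Rats killed by exsanguination under ether at 24 h. Organs blotted, large ones minced, weighed samples gamma-counted in well scintillation counter (84% efficiency). Value is % administered dose per g tissue, background-corrected; mean with SEM.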

Rattus norvegicus [2] = test: Distribution (percent dose/g of tissue) of radioactivity 24 hr after intravenous administration of [125I]-labeled compound in rat thyroid; assay type: ADME, organism-based, Thyroid gland; procedure, shortened: as §1
Rattus norvegicus [3] = test: Distribution (percent dose/g of tissue) of radioactivity 24 hr after intravenous administration of [125I]-labeled compound in rat liver; assay type: ADME, organism-based; procedure, shortened: as §1
Rattus norvegicus [4] = test: Distribution (percent dose/g of tissue) of radioactivity 24 hr after intravenous administration of [125I]-labeled compound in rat plasma; assay type: ADME, organism-based; procedure, shortened: as §1
Rattus norvegicus [5] = test: Distribution (percent dose/g of tissue) of radioactivity 24 hr after intravenous administration of [125I]-labeled compound in rat spleen; assay type: ADME, organism-based; procedure, shortened: as §1
Rattus norvegicus [6] = test: Distribution (percent dose/g of tissue) of radioactivity 24 hr after intravenous administration of [125I]-labeled compound in rat adrenal cortex; assay type: ADME, organism-based; procedure, shortened: as §1
Rattus norvegicus [7] = test: Distribution (percent dose/g of tissue) of radioactivity 24 hr after intravenous administration of [125I]-labeled compound in rat lung; assay type: ADME, organism-based; procedure, shortened: as §1
Rattus norvegicus [8] = test: Distribution (percent dose/g of tissue) of radioactivity 24 hr after intravenous administration of [125I]-labeled compound to rat blood; assay type: ADME, organism-based; procedure, shortened: as §1
Rattus norvegicus [9] = test: Distribution (percent dose/g of tissue) of radioactivity 24 hr after intravenous administration of [125I]-labeled compound in rat ovary; assay type: ADME, organism-based, Female gonad; procedure, shortened: as §1
Rattus norvegicus [10] = test: Distribution (percent dose/g of tissue) of radioactivity 24 hr after intravenous administration of [125I]-labeled compound in rat blood; assay type: ADME, organism-based; procedure, shortened: as §1
Rattus norvegicus [11] = test: Distribution (percent dose/g of tissue) of radioactivity 24 hr after intravenous administration of [125I]-labeled compound to rat spleen; assay type: ADME, organism-based; procedure, shortened: as §1
Rattus norvegicus [12] = test: Distribution (percent dose/g of tissue) of radioactivity 24 hr after intravenous administration of [125I]-labeled compound to rat thyroid; assay type: ADME, organism-based, Thyroid gland; procedure, shortened: as §1

SMILES	Activity (Rattus norvegicus [1])	Activity (Rattus norvegicus [2])	Activity (Rattus norvegicus [3])	Activity (Rattus norvegicus [4])	Activity (Rattus norvegicus [5])	Activity (Rattus norvegicus [6])	Activity (Rattus norvegicus [7])	Activity (Rattus norvegicus [8])	Activity (Rattus norvegicus [9])	Activity (Rattus norvegicus [10])	Activity (Rattus norvegicus [11])	Activity (Rattus norvegicus [12])
CC(C)CCCC(C)C1CCC2C3CC=C4CC(OC(=O)c5cccc(I)c5)CCC4(C)C3CCC12C (centres undefined)	0.16 % dose (g of tissue)-1	7.3 % dose (g of tissue)-1	5.03 % dose (g of tissue)-1	0.55 % dose (g of tissue)-1	1.86 % dose (g of tissue)-1	12.76 % dose (g of tissue)-1	0.46 % dose (g of tissue)-1	0.3 % dose (g of tissue)-1	15.7 % dose (g of tissue)-1			
CC(C)CCCC(C)C1CCC2C3CC=C4CC(OC(=O)CCCc5ccc(I)cc5)CCC4(C)C3CCC12C (centres undefined)	0.25 % dose (g of tissue)-1	30.09 % dose (g of tissue)-1	0.36 % dose (g of tissue)-1	1.51 % dose (g of tissue)-1	0.16 % dose (g of tissue)-1	1.94 % dose (g of tissue)-1	0.4 % dose (g of tissue)-1		3.23 % dose (g of tissue)-1	0.87 % dose (g of tissue)-1		
CC(C)CCCC(C)C1CCC2C3CC=C4CC(OC(=O)Cc5ccc(I)cc5)CCC4(C)C3CCC12C (centres undefined)	0.33 % dose (g of tissue)-1	27.09 % dose (g of tissue)-1	1.25 % dose (g of tissue)-1	1.88 % dose (g of tissue)-1	0.5 % dose (g of tissue)-1	3.29 % dose (g of tissue)-1	0.65 % dose (g of tissue)-1		2.32 % dose (g of tissue)-1	1.02 % dose (g of tissue)-1		
CC(C)CCCC(C)C1CCC2C3CC=C4CC(OC(=O)CCc5ccc(I)cc5)CCC4(C)C3CCC12C (centres undefined)	0.08 % dose (g of tissue)-1	67.52 % dose (g of tissue)-1	0.42 % dose (g of tissue)-1	0.16 % dose (g of tissue)-1	0.51 % dose (g of tissue)-1	3.56 % dose (g of tissue)-1	0.5 % dose (g of tissue)-1		1.35 % dose (g of tissue)-1	0.13 % dose (g of tissue)-1		
CC(C)CCCC(C)C1CCC2C3CC=C4CC(OC(=O)Cc5cccc(I)c5)CCC4(C)C3CCC12C (centres undefined)	0.11 % dose (g of tissue)-1	32.62 % dose (g of tissue)-1	2.11 % dose (g of tissue)-1	0.24 % dose (g of tissue)-1	0.77 % dose (g of tissue)-1	3.4 % dose (g of tissue)-1	0.27 % dose (g of tissue)-1		5.05 % dose (g of tissue)-1	0.14 % dose (g of tissue)-1		
CC(C)CCCC(C)C1CCC2C3CC=C4CC(OC(=O)c5ccccc5I)CCC4(C)C3CCC12C (centres undefined)	0.21 % dose (g of tissue)-1	1.96 % dose (g of tissue)-1	5.18 % dose (g of tissue)-1	0.8 % dose (g of tissue)-1	1.89 % dose (g of tissue)-1	14.67 % dose (g of tissue)-1	0.94 % dose (g of tissue)-1		13.68 % dose (g of tissue)-1	0.44 % dose (g of tissue)-1		
CC(C)CCCC(C)C1CCC2C3CC=C4CC(OC(=O)c5cc(I)c(I)c(I)c5)CCC4(C)C3CCC12C (centres undefined)	0.2 % dose (g of tissue)-1		4.8 % dose (g of tissue)-1	1.01 % dose (g of tissue)-1		7.48 % dose (g of tissue)-1	0.97 % dose (g of tissue)-1		12.53 % dose (g of tissue)-1	0.54 % dose (g of tissue)-1	2.98 % dose (g of tissue)-1	6.06 % dose (g of tissue)-1
CC(C)CCCC(C)C1CCC2C3CC=C4CC(OC(=O)c5ccc(I)cc5)CCC4(C)C3CCC12C (centres undefined)	0.11 % dose (g of tissue)-1	6.92 % dose (g of tissue)-1	3.28 % dose (g of tissue)-1	0.36 % dose (g of tissue)-1	1.49 % dose (g of tissue)-1	3.86 % dose (g of tissue)-1	0.94 % dose (g of tissue)-1	0.2 % dose (g of tissue)-1	6.21 % dose (g of tissue)-1			
CC(C)CCCC(C)C1CCC2C3CC=C4CC(OC(=O)c5cc(I)cc(I)c5I)CCC4(C)C3CCC12C (centres undefined)			5.11 % dose (g of tissue)-1	1.02 % dose (g of tissue)-1		9.03 % dose (g of tissue)-1	0.7 % dose (g of tissue)-1		16.19 % dose (g of tissue)-1	0.57 % dose (g of tissue)-1	1.68 % dose (g of tissue)-1	2.63 % dose (g of tissue)-1
CC(C)CCCC(C)C1CCC2C3CC=C4CC(OC(=O)Cc5ccccc5I)CCC4(C)C3CCC12C (centres undefined)	0.15 % dose (g of tissue)-1	46.31 % dose (g of tissue)-1	3.99 % dose (g of tissue)-1	0.29 % dose (g of tissue)-1	1.31 % dose (g of tissue)-1	9.19 % dose (g of tissue)-1	0.43 % dose (g of tissue)-1		5.97 % dose (g of tissue)-1	0.21 % dose (g of tissue)-1		
